For 167 variants, self-cleavage results are on record in the RNAGym collection of RNA variant scans (doi:10.1002/anie.201605470).

To fix the notation:
B1: Osa-1-4 twister ribozyme (parent)
chain: CCGCCUAACACUGCCAAUGCCGGUCCCAAGCCCGGAUAAAAGUGGAGGGGGCGG

In this data set the parent is B1. As to the kind of experiment: self-cleavage, relative activity (ratio to wild type); higher = more cleavage; co-transcriptional. Put shortly:
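The 48 positions downstream of the cleavage site in a DNA template for a 54-nucleotide Oryza sativa twister ribozyme carried 97 % wild-type base and 1 % of each other base. After in vitro transcription (2 h, 37 °C) with co-transcriptional self-cleavage, the RNA was reverse-transcribed with a template-switching oligonucleotide, PCR-amplified and deep-sequenced. Relative activity is the fraction cleaved, judged by reads with or without upstream sequence and normalised to wild type.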
For C25A G23A, the self-cleavage worked out at 0.06.

Consider C25A G23C, for which the self-cleavage was 0.02. In the case of C25U G44U, the self-cleavage worked out at 0.56. With C25U G44A, the self-cleavage came to 0.32. As for C25U G44C, the figure is 0.84; as for C25G U12A, 0.06; as for C25G U12G, 0.04. Take C25G U12C: the self-cleavage is 0.05. Regarding C25U C26G, the self-cleavage amounted to 0.08. For C25U C26U, the self-cleavage amounted to 0.21. For the variant C25U C26A, the self-cleavage turned out to be 0.04. In the case of C25A G48U, the self-cleavage is 0.03.

Take C25A G48A: the self-cleavage was determined as 0.03. For C25A G48C the value was 0.03; for C25G G23U, 0.04. For the variant C25G G23C, the self-cleavage came out at 0.04. For C25G G23A the value was 0.06.

C25U G50C: the self-cleavage turned out to be 0.23. For C25U G50U, the self-cleavage amounted to 0.52. For C25U G50A the value was 0.87; for C25G G45U, 0.02; for C25G G45A, 0.03.

On to C25G G45C, for which the self-cleavage was determined as 0.03. As for C25U U43G, the self-cleavage stood at 0.17. As to C25U U43A, the self-cleavage turned out to be 0.29. For C25U U43C, the self-cleavage amounted to 0.13.

Regarding C25U C32U, the self-cleavage came to 0.08. For the variant C25U C32G, the self-cleavage came to 0.1. As for C25U C32A, the self-cleavage came to 0.06. For C25U G35C the value was 0.09; for C25U G35U, 0.72.

With C25U G35A, the self-cleavage is 0.87. Consider C25G G47U, for which the self-cleavage stood at 0.03. For C25G G47A the value was 0.05; for C25G G47C, 0.02. Consider C26A C32G, for which the self-cleavage is 0.03. As for C26A C32A, the self-cleavage stood at 0.05. As for C26A C32U, the figure is 0.01; as for C25U C52G, 0.8. As for C25U C52U, the self-cleavage stood at 0.9.

As to C25U C52A, the self-cleavage is 0.66. For the variant C26A G19U, the self-cleavage came out at 0.03.

For C26A G19C, the self-cleavage is 0.02. As for C26A G19A, the self-cleavage was determined as 0.04.

As for C26A G47U, the self-cleavage is 0.03.

In the case of C26A G47C, the self-cleavage turned out to be 0.02. As for C26A G47A, the self-cleavage was 0.03. C26A G44C: the self-cleavage came to 0.05.

As to C26A G44U, the self-cleavage was 0.05. With C26A G44A, the self-cleavage amounted to 0.05.

As for C25U U24C, the self-cleavage was 0.08. As for C25U U24A, the figure is 0.06.

In the case of C25U U24G, the self-cleavage was 0.04. In the case of C25U G30U, the self-cleavage worked out at 0.05. Take C25U G30A: the self-cleavage came to 0.03.

Take C25U G30C: the self-cleavage is 0.03. For C25A G45U the value was 0.03. For the variant C25A G45C, the self-cleavage was found to be 0.03. As to C25A G45A, the self-cleavage was 0.03.

As to C25G C27G, the self-cleavage was 0.07. Regarding C25G C27U, the self-cleavage is 0.07. As for C25G C27A, the self-cleavage was found to be 0.02. Consider C25G C31G, for which the self-cleavage was 0.23.

On to C25G C31U, for which the self-cleavage was determined as 0.05. In the case of C25G C31A, the self-cleavage is 0.02.

Take C25U: the self-cleavage was found to be 0.93.

As to C25G, the self-cleavage was 0.12. C25A: the self-cleavage is 0.2. For C25A U18C the value was 0.15; for C25A U18A, 0.1; for C25A U18G, 0.35.

C25A G19C: the self-cleavage turned out to be 0.03. For C25A G19U the value was 0.04; for C25A G19A, 0.06.

For C25A C33G, the self-cleavage worked out at 0.02. As to C25A C33U, the self-cleavage stood at 0.07.

For C25A C33A, the self-cleavage was determined as 0.05.

In the case of C25G G54A, the self-cleavage stood at 0.11.

As for C25G G54U, the self-cleavage is 0.25. As for C25G G54C, the figure is 0.07; as for C25U U37C, 0.95. On to C25U U37G, for which the self-cleavage came out at 0.96. As to C25U U37A, the self-cleavage was found to be 0.74. In the case of C25G C26A, the self-cleavage was determined as 0.01. For the variant C25G C26G, the self-cleavage amounted to 0.12. With C25G C26U, the self-cleavage came out at 0.07. With C26A G42A, the self-cleavage turned out to be 0.04.

With C26A G42C, the self-cleavage worked out at 0.03. For C26A G42U, the self-cleavage is 0.02. Take C25G G42U: the self-cleavage amounted to 0.02. For C25G G42A the value was 0.09. In the case of C25G G42C, the self-cleavage stood at 0.06. Regarding C25G G53A, the self-cleavage is 0.08. As to C25G G53C, the self-cleavage was found to be 0.02.

As for C25G G53U, the self-cleavage came out at 0.06. As to C25U C33G, the self-cleavage stood at 0.06.

Turning to C25U C33U, the self-cleavage turned out to be 0.31.

Turning to C25U C33A, the self-cleavage is 0.06. With C25G G35U, the self-cleavage is 0.07. Consider C25G G35A, for which the self-cleavage worked out at 0.12.

C25G G35C: the self-cleavage amounted to 0.05. With C26A C9G, the self-cleavage was 0.05. For C26A C9U the value was 0.03. With C26A C9A, the self-cleavage was found to be 0.02. As for C25U G45U, the figure is 0.05; as for C25U G45A, 0.06; as for C25U G45C, 0.05.

For C25U U18C, the self-cleavage turned out to be 0.84.

As to C25U U18G, the self-cleavage worked out at 0.89. For C25U U18A the value was 0.75; for C25U C31G, 0.31; for C25U C31U, 0.13. On to C25U C31A, for which the self-cleavage amounted to 0.04. As for C25A C27A, the self-cleavage is 0.06. As to C25A C27U, the self-cleavage was 0.03. On to C25A C27G, for which the self-cleavage stood at 0.03. With C25G U43C, the self-cleavage turned out to be 0.06.

Regarding C25G U43G, the self-cleavage came out at 0.04. Consider C25G U43A, for which the self-cleavage stood at 0.08. As for C25G G49C, the self-cleavage came out at 0.7.

With C25G G49A, the self-cleavage turned out to be 0.07. On to C25G G49U, for which the self-cleavage came out at 0.61. For the variant C25U C27A, the self-cleavage was found to be 0.06. For C25U C27U the value was 0.17; for C25U C27G, 0.06; for C25U G22A, 0.74. Regarding C25U G22C, the self-cleavage was 0.07. As for C25U G22U, the self-cleavage is 0.47. Regarding C25A G50A, the self-cleavage amounted to 0.59. As for C25A G50U, the figure is 0.42; as for C25A G50C, 0.27; as for C25U G51U, 0.17.

Regarding C25U G51A, the self-cleavage worked out at 0.51.

Consider C25U G51C, for which the self-cleavage came out at 0.06. Consider C25G C52G, for which the self-cleavage was determined as 0.12.

Turning to C25G C52A, the self-cleavage worked out at 0.08. As for C25G C52U, the figure is 0.11; as for C25G C9A, 0.02; as for C25G C9U, 0.03. For the variant C25G C9G, the self-cleavage was found to be 0.07. Take C26A C52U: the self-cleavage was found to be 0.07. C26A C52G: the self-cleavage stood at 0.08.

Regarding C26A C52A, the self-cleavage came to 0.08. C26A G23C: the self-cleavage worked out at 0.01. For C26A G23U the value was 0.02; for C26A G23A, 0.04.

Take C25A G53U: the self-cleavage turned out to be 0.05. For the variant C25A G53A, the self-cleavage is 0.09. As for C25A G53C, the self-cleavage was found to be 0.03. As for C26A G13A, the figure is 0.02; as for C26A G13C, 0.01; as for C26A G13U, 0.02. Turning to C25U G19U, the self-cleavage stood at 0.08. Take C25U G19A: the self-cleavage worked out at 0.14. As for C25U G19C, the figure is 0.04; as for C25G U24C, 0.03; as for C25G U24A, 0.03. With C25G U24G, the self-cleavage was 0.02. For C25U G48U, the self-cleavage worked out at 0.04. As for C25U G48A, the figure is 0.07; as for C25U G48C, 0.06. As for C25G G34U, the self-cleavage amounted to 0.07. With C25G G34A, the self-cleavage is 0.08. For C25G G34C, the self-cleavage is 0.06. For C26A G48A, the self-cleavage stood at 0.03. In the case of C26A G48U, the self-cleavage turned out to be 0.7.

For the variant C26A G48C, the self-cleavage stood at 0.1.
